Laboratory results from ChEMBL document CHEMBL3124806, “Imidazopyridine-fused [1,3]-diazepinones: synthesis and antiproliferative activity” (Eur J Med Chem, 2014).
The source made the active and inactive calls. No cut-off for these calls is given here.

Assays:
MDA-MB-435 [1] = assay: Induction of apoptosis in human MDA-MB-435 cells assessed as stretched stress action fibres at 5 uM after 20 hrs by Hoechst 33342 staining-based […] microscopy; format: functional, cell-based
Method in brief: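 MDA-MB-435 cells were grown for 24 h, then treated with or without 5 μM compound for 20 h. Cells were fixed for 20 min and permeabilised with 0.2% Triton X-100 for 4 min at room temperature. Actin was stained with a mouse anti-actin antibody and an Alexa Fluor 568 anti-mouse antibody, each for 1 h at RT. Nuclei were counterstained with Hoechst 33342, and cells were imaged by confocal microscopy.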

SK-MEL-2 = assay: Cytotoxicity against human SK-MEL-2 cells assessed as cell growth at 10 uM after 48 hrs by MTT assay relative to untreated control; format: functional; details: SK-MEL-2, 48 h, read-out: Activity
Method in brief: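 Melanoma lines grown at 37 °C in humidified 5% CO2: MDA-MB-435 in DMEM/Ham's F12 1:1 with 10% FCS and antibiotics, SK-MEL-2 in RPMI-1640 with 10% FCS. Cells plated 24 h, then exposed 48 h to 100–0.01 µM (dilutions from fresh 100 µM stock in medium). MTT 0.5 mg/mL added for 4 h, crystals dissolved in EtOH/DMSO 1:1, absorbance read at 540 nm. Mean ± SD of three independent experiments.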

HOP-62 = assay: Cytotoxicity against human HOP62 cells after 48 hrs by SRB assay; format: functional; details: HOP-62, 48 h
Method in brief: (§1)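 NCI-60 five-dose testing, 100 to 0.01 µM, under a 48 h continuous-exposure protocol. Growth estimated by SRB protein assay, read spectrophotometrically against untreated controls; IC50 derived from the dose-response.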

CCRF-CEM = assay: Cytotoxicity against human CCRF-CEM cells after 48 hrs by SRB assay; format: functional; method in brief: as §1
HL-60(TB) = assay: Cytotoxicity against human HL-60(TB) cells after 48 hrs by SRB assay; format: functional; details: HL-60, 48 h
Method in brief: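 NCI-60 human tumour cell line panel; continuous 48 h exposure to five concentrations from 100 to 0.01 µM. Cell growth was read spectrophotometrically by sulforhodamine B protein staining against untreated controls, and […] was taken from the dose–response.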

HCC 2998 = assay: Cytotoxicity against human HCC2998 cells after 48 hrs by SRB assay; format: functional; details: HCC 2998, 48 h; method in brief: as §1
[2] = Cytotoxicity against human NCI-ADR-RES cells after 48 hrs by SRB assay; format: functional
Method in brief: (§2)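 NCI-60 five-dose screen: cells exposed continuously for 48 h across 100 to 0.01 µM. Growth or viability estimated by sulforhodamine B protein staining, read spectrophotometrically against untreated controls; IC50 taken from the dose-response.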

RXF 393 = assay: Cytotoxicity against human RXF393 cells after 48 hrs by SRB assay; format: functional; details: RXF 393, 48 h; method in brief: as §2
OVCAR-3 = assay: Cytotoxicity against human OVCAR3 cells after 48 hrs by SRB assay; format: functional; details: OVCAR-3, 48 h; method in brief: as §2
HT-29 = assay: Cytotoxicity against human HT-29 cells after 48 hrs by SRB assay; format: functional; details: HT-29, 48 h; method in brief: as §1
U-251 = assay: Cytotoxicity against human U251 cells after 48 hrs by SRB assay; format: functional; details: U-251, 48 h
Method in brief: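 NCI-60 five-dose mode on the full human tumour line panel. Concentrations ran from 100 to 0.01 µM with 48 h continuous exposure. Growth was estimated by SRB protein staining against untreated controls, and IC50 values were derived from the dose–response.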

SF-539 = assay: Cytotoxicity against human SF539 cells after 48 hrs by SRB assay; format: functional; details: SF-539, 48 h; method in brief: as §2
MDA-MB-231 = assay: Cytotoxicity against human MDA-MB-231 cells after 48 hrs by SRB assay; format: functional; details: MDA-MB-231, 48 h; method in brief: as §2
A549 = assay: Cytotoxicity against human A549 cells after 48 hrs by SRB assay; format: functional; details: A549, 48 h; method in brief: as §1
[3] = Cytotoxicity against human OVCAR5 cells after 48 hrs by SRB assay; format: functional; details: OVCAR-5, 48 h; method in brief: as §2
CAKI-1 = assay: Cytotoxicity against human Caki1 cells after 48 hrs by SRB assay; format: functional; details: CAKI-1, 48 h; method in brief: as §1
[4] = Cytotoxicity against human OVCAR4 cells after 48 hrs by SRB assay; format: functional; details: OVCAR-4, 48 h; method in brief: as §2
[5] = target: Cyclin-dependent kinase 1 (Homo sapiens) (UniProt P06493); assay: Inhibition of human CDK1 at 10 uM
Method in brief: (§3)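 Kinase selectivity panel of 19 protein tyrosine kinases and 30 serine/threonine kinases, run by a contract lab (CEREP). Each compound was tested at a single dose of 10 μM in duplicate.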

MDA-MB-435 [6] = assay: Cytotoxicity against human MDA-MB-435 cells at 5 uM after 8 hrs by MTT assay; format: functional
Method in brief: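 MDA-MB-435 cells in DMEM/Ham's F12 (1:1) with 10% FCS, 37 °C, 5% CO2. Time course at a fixed 5 µM, incubated 8, 16, 24 or 48 h. Viability then read by MTT reduction (0.5 mg/mL, 4 h), formazan dissolved in EtOH/DMSO, absorbance at 540 nm, as percent living cells.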

MDA-MB-468 = assay: Cytotoxicity against human MDA-MB-468 cells after 48 hrs by SRB assay; format: functional; details: MDA-MB-468, 48 h; method in brief: as §2
MDA-MB-435 [7] = assay: Induction of apoptosis in human MDA-MB-435 cells assessed as chromatin condensation at 5 uM after 20 hrs by Hoechst 33342 staining-based phase-contrast microscopy; format: functional, cell-based
Malme-3M = assay: Cytotoxicity against human MALME-3M cells after 48 hrs by SRB assay; format: functional; method in brief: as §1
LOX IMVI = assay: Cytotoxicity against human LOXIMVI cells after 48 hrs by SRB assay; format: functional; method in brief: as §1
[8] = target: Mitogen-activated protein kinase kinase kinase kinase 4 (Homo sapiens) (UniProt O95819); assay: Inhibition of human HGK at 10 uM; method in brief: as §3
[9] = read-out: LC50 (the source's name)

Mitogen-activated protein kinase kinase kinase kinase 4 (Homo sapiens), sequence (O95819 2-1239 limits assumed): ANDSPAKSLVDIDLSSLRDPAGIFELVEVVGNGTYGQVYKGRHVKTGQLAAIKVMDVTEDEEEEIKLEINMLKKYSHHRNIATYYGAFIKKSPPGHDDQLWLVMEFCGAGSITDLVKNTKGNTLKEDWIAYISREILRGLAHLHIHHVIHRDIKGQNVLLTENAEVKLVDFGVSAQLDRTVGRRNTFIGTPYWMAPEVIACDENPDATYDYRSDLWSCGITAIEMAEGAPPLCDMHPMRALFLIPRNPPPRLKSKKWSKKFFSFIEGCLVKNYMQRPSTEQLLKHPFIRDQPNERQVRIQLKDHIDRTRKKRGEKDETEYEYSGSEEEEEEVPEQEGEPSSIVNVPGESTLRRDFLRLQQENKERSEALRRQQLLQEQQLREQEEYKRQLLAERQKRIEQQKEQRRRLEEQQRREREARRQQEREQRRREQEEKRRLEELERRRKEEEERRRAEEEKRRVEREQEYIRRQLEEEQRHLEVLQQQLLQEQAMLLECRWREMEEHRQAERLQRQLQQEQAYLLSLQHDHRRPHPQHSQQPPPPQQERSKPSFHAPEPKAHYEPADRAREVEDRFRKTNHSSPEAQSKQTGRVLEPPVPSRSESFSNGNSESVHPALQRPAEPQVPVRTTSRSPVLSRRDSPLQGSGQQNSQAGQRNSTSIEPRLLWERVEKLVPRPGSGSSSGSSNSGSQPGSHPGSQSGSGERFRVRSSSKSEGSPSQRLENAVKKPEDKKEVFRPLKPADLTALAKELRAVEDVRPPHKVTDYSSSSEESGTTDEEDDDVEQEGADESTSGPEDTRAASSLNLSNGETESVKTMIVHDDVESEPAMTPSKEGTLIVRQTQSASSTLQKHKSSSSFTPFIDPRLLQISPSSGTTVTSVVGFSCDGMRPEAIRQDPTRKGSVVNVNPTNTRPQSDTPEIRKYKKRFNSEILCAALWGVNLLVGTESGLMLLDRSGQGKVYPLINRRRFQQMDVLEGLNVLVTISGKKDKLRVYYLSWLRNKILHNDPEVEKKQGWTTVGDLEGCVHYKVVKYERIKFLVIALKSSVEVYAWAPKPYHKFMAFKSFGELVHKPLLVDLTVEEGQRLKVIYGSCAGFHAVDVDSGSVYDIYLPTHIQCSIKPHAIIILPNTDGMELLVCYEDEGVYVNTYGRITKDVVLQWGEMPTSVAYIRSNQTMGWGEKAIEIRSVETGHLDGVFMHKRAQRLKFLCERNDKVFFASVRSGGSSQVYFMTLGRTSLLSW
Cyclin-dependent kinase 1 (Homo sapiens), sequence (P06493 whole entry, looked up): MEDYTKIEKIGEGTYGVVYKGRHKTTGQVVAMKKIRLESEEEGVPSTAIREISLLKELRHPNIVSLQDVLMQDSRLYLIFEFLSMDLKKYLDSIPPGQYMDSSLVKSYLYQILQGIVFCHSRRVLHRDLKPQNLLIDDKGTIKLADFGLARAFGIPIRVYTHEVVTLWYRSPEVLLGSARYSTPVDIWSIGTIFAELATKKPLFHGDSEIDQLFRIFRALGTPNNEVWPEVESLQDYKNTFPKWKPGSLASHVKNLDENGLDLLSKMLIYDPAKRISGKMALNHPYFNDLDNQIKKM

In the case of C[C@@H]1NC(c2ccccc2)=Nc2nc3ccccn3c2C1=O, the Activity (MDA-MB-435 [1]) is reported as “inactive”.
With C[C@@H]1NC(c2ccc(Br)cc2)=Nc2nc3ccccn3c2C1=O the growth at 10 µM (SK-MEL-2) was 32%, the GI50 (HOP-62) was 5.75 µM and the TGI (HOP-62) was over 100 µM. For the same molecule, the CC50 (HOP-62; [9]) was over 100 µM, the GI50 (CCRF-CEM) was 6.56 µM and the TGI (CCRF-CEM) was over 100 µM. The CC50 (CCRF-CEM; [9]) was over 100 µM, the GI50 (HL-60(TB)) was 6.49 µM and the TGI (HL-60(TB)) was over 100 µM. The CC50 (HL-60(TB); [9]) was over 100 µM, the GI50 (HCC 2998) was 21.9 µM and the TGI (HCC 2998) was over 100 µM. For the same molecule, the CC50 (HCC 2998; [9]) was over 100 µM, the GI50 [2] was 7.45 µM and the TGI [2] was over 100 µM. The CC50 [2, 9] was over 100 µM, the GI50 (RXF 393) was 10.2 µM and the TGI (RXF 393) was 51.8 µM. For the same molecule, the CC50 (RXF 393; [9]) was over 100 µM, the GI50 (OVCAR-3) was 3.34 µM and the TGI (OVCAR-3) was 17.8 µM. The CC50 (OVCAR-3; [9]) was over 100 µM, the GI50 (HT-29) was 3.73 µM and the TGI (HT-29) was over 100 µM. It also gave a CC50 (HT-29; [9]) of over 100 µM, a GI50 (U-251) of 6.64 µM and a TGI (U-251) of over 100 µM. For the same molecule, the CC50 (U-251; [9]) was over 100 µM, the GI50 (SF-539) was 7.98 µM and the TGI (SF-539) was 85.3 µM. For the same molecule, the CC50 (SF-539; [9]) was over 100 µM, the GI50 (MDA-MB-231) was 6.08 µM and the TGI (MDA-MB-231) was over 100 µM. The CC50 (MDA-MB-231; [9]) was over 100 µM, the GI50 (A549) was 6.7 µM and the TGI (A549) was over 100 µM. For the same molecule, the CC50 (A549; [9]) was over 100 µM, the GI50 [3] was 23.5 µM and the TGI [3] was over 100 µM. It also gave a CC50 [3, 9] of over 100 µM, a GI50 (CAKI-1) of 3.09 µM and a TGI (CAKI-1) of over 100 µM. It also gave a CC50 (CAKI-1; [9]) of over 100 µM, a GI50 [4] of 17.9 µM and a TGI [4] of over 100 µM. The CC50 [4, 9] was over 100 µM, the inhibition [5] was “inactive” and the Activity (MDA-MB-435 [6]) was 35%. The GI50 (MDA-MB-468) was 1980 nM, the TGI (MDA-MB-468) was 5.12 µM and the CC50 (MDA-MB-468; [9]) was over 100 µM. For the same molecule, the Activity (MDA-MB-435 [7]) was “Active”, the GI50 (Malme-3M) was 15.2 µM and the TGI (Malme-3M) was over 100 µM. It also gave a CC50 (Malme-3M; [9]) of over 100 µM, a GI50 (LOX IMVI) of 6.34 µM and a TGI (LOX IMVI) of over 100 µM. It also gave a CC50 (LOX IMVI; [9]) of over 100 µM and an inhibition [8] of 50%.
